Wnt bcat act: Wnt/beta-catenin pathway activators, primary screen, cell-based, plate reader, single point | 300,000 compounds, 1.2% hits | activation, % at 9.35 µM | Wnt/beta-catenin reporter cell assay, activator; in the data active = activation above about 30%, passing the limit was not always enough; inconclusive = no clear call, values can overlap the other calls;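 note: 0% = neutral control wells and 100% = positive control wells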
Casp6 inh: human caspase-6 inhibitors, primary screen, biochemical, VEID-R110 fluorescence, single point, set 2; P55212; purified caspase-6, Z-VEID-R110 cleavage fluorescence; inhibition, % at 12.5 µM; 350,000 compounds, 0.53% hits;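 active = mean inhibition across replicates at least about 35%, with every replicate also reaching that limit, limit read from the data; inconclusive = only one of the two criteria met; inactive = neither criterion met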;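 note: 0% = median of neutral control wells and 100% = no fluorescence left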
Target sequence (P55212 24-179 limits assumed): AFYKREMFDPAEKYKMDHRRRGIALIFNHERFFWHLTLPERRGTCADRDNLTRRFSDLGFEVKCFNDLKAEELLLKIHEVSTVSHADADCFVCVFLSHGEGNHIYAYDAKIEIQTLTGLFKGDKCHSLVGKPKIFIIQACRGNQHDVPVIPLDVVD
Target sequence (P55212 194-293 limits assumed): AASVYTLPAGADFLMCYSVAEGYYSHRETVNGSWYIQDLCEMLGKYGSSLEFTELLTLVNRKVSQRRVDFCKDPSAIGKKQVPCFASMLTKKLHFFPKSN
NSD2 inh: NSD2 histone methyltransferase inhibitors, primary screen, biochemical, AlphaScreen, single concentration, set 2; AID 743445, 2014; NSD2 peptide methylation, 120 min; 310,000 compounds, 0.54% hits; Histone-lysine N-methyltransferase NSD2 (Homo sapiens), O96028; inhibition, % at 12.5 µM; in the data active = inhibition above about 50%
MITF TRPM1 HTS: activators of MITF-driven TRPM1 promoter reporter, primary screen, cell-based, SK-MEL-5, luciferase, single point; SK-MEL-5 TRPM1-promoter luciferase, 24 h; % of positive control, neutral wells = 0; activation, % at 12.5 µM; 300,000 compounds, 0.75% hits; AID 588334, 2011;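 active = mean activation of at least 80% with every replicate also reaching 80%; inconclusive = mean reaches 80% but some replicate falls short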;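 note: 0% = neutral control wells and 100% = parthenolide positive control wells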
Xi reactivation: activators of inactive X chromosome reactivation, primary screen, imaging, XiGFP fibroblasts, GFP high-content imaging, set 2; XiGFP mouse fibroblasts, % GFP-positive cells imaging, 3 d; cells co-treated with 5-aza-dC sensitizer; scaled so ellipticine positive control = 100%; activation, % at 7.58 µM; 360,000 compounds, 0.055% hits; AID 743238, 2013;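 active = mean normalized replicate activation at least 10% and every replicate at or above 10%; inconclusive = only one of the two criteria met; inactive = mean below 10% and not all replicates reach 10%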;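 note: 0% = median of on-plate neutral control wells and 100% = ellipticine 6 µM median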
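System: SV40-immortalized XiGFP fibroblast cells, line 68-5-11 / Incubation: 3-day compound exposure, then 15 min fixation at room temperature / Compound: single concentration per compound, delivered by pin transfer / Buffer or medium: DMEM plus 5-aza-dC sensitizer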
esBAF inh: Bmi1 luciferase reporter increase in mESCs, primary screen, esBAF inhibitor project, mouse ES cells, Bmi1 luciferase knock-in, single point | 24 h; 100% = twice the neutral-well signal | reporter increase, % at 12.5 µM | 350,000 compounds, 2% hits; in the data active = activation above about 40%; inconclusive = no clear call, values can overlap the other calls;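 note: 0% = median of the plate's neutral control wells and 100% = double that signal; a rise in the Bmi1 reporter signal indicates esBAF inhibition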
Starred values were filed as active, the others as inactive; u = inconclusive; x = no result shown; ! = not confirmed by another sample. Shown are actives, neighbours in structure and some others; about 3% of the full set was active somewhere.

SMILES	Wnt bcat act	Casp6 inh	NSD2 inh	MITF TRPM1 HTS	Xi reactivation	esBAF inh
COc1cccc(S(=O)(=O)N2C[C@@H]3N[C@H](C2)C3c2ccc(-c3ccccc3C)cc2)c1 (stereo partly drawn)	x	37*!	x	x	0	x
Cc1nn(-c2nc3ccccc3s2)c(N)c1Sc1ccc(F)cc1	x	x	1	34	x	89*
Cc1ccc2cccc(OC(=O)/C=C\c3ccccc3)c2n1	0	2	-2	x	0	x
Cc1ccc(-c2cc(NC(=O)c3ccccc3)on2)cc1	34*	-2	-2	75	0	60*
CCn1c(SC(C)C(=O)NC2CCCC2)nc2cc(S(N)(=O)=O)ccc21 (stereo not drawn)	48*	6	-1	-9	0	-5
CCCOc1cc2c(C#N)c(N3CCCC3)nc(N)c2c(N)n1	-5	39*	x	31	0	9
CCOC(=O)c1c(C=O)c2ccccc2n1CC	-3	0	-2	-6	0	3
Oc1ccc(/C=N/Nc2cc(N3CCCC3)nc(N3CCCC3)n2)cc1	1	x	7	-7	x	-5
O=C(NC(=S)Nc1ccc2ncccc2c1)c1ccccc1	15	0	5	75	0	67*
Nc1nnc(-c2cc3ccccc3oc2=O)s1	1	x	2	x	x	26
C[C@@H]1CN([C@H](C)CO)C(=O)c2cc(NC(=O)NC3CCCCC3)ccc2O[C@@H]1CN(C)Cc1ccc(Oc2ccccc2)cc1	x	4	x	x	1	-3
O=C(CN1CCOCC1)N[C@H]1CC[C@@H](CCn2cc(C3CCCC3)nn2)O[C@H]1CO	x	6	x	x	0	x
COc1cc(/C=N/NC(=O)CC2(C)OCCCO2)ccc1OCc1ccc(Cl)cc1Cl	x	x	-3	61	0	x
COc1ccc2nc(NC(=O)c3ccccc3O)sc2c1	38*	-4	-4	88*	0	8
CC(O)C(NS(=O)(=O)c1ccc(Cl)cc1)C(=O)OCCOc1ccc(F)cc1 (stereo not drawn)	45*	3	-5	x	0	-1
Cc1ccccc1-c1ccc(C2[C@@H]3CN(C(=O)Cc4ccncc4)C[C@H]2N3)cc1 (stereo partly drawn)	x	x	x	x	0	x
Cc1nc(C(C)NC(=O)CCc2nnc(CCCc3ccccc3)o2)c(C)s1 (stereo not drawn)	64*	-1	-4	100*	0	70*
COc1ccc(NC(=O)Nc2ccc3c(c2)C(=O)N([C@@H](C)CO)C[C@@H](C)[C@@H](CN(C)S(=O)(=O)c2ccc(F)cc2)OCCCC[C@H](C)O3)cc1	x	-3	x	x	0	-4
CC(=O)c1ccc(NC(=O)c2ccc(C)c(Br)c2)cc1	69*	0	-2	68	0	x
COc1ccc(NC(=O)Nc2ccc3c(c2)C(=O)N([C@@H](C)CO)C[C@H](C)[C@@H](CN(C)S(=O)(=O)c2ccc(Cl)cc2)OCCCC[C@H](C)O3)cc1	x	1	x	x	0	-13
CCOc1ccc2nc(N3C(=O)CNC3=S)sc2c1	51*	-1	-1	x	0	-13
C[C@H](CO)N1C[C@H](C)[C@@H](CN(C)S(C)(=O)=O)Oc2ncc(C#CC3CCCC3)cc2C1=O	x	1	x	x	0	1
CC(C)(C)n1cnc2cc(NCc3ccc(Br)cc3)ccc21	u	-5	16	75	0	51
CCCC#Cc1ccc(CC[C@H]2O[C@H]3CC[C@@H](CO)O[C@H]3C[C@H]2NC(=O)c2cnccn2)cc1	x	3	x	x	x	x
CCOc1ccc(-c2nnc(SCC(=O)N3CCOCC3)o2)cc1	-2	x	0	x	x	22
SMILES	Wnt bcat act	Casp6 inh	NSD2 inh	MITF TRPM1 HTS	Xi reactivation	esBAF inh
O=[N+]([O-])c1ccc(COc2cccc3cccnc23)cc1	13	-3	47	93*	0	83*
CC(=O)Nc1ccc2c(c1)CCc1ccccc1-2	17	4	-1	37	0	7
O=C(c1cnsn1)N1CCC(CO)(Cc2cccc(F)c2)CC1	50*	0	1	114*	x	70*
Cn1c(SCC(=O)c2ccccc2)nnc1-c1ccco1	40*	x	-4	30	x	34
CC(C)[C@@H](CO)NC(=O)c1ccc2c3n(nc2c1)-c1ccc(Cl)cc1CO3	45*	-2	x	89*	0	59*
CC(=O)c1ccc(-c2nnc(CCC(=O)N3CCCC(C(=O)CC(C)C)C3)o2)s1 (stereo not drawn)	-1	12	2	73	0	83*
Cc1cc(/C=C2/C(=O)NN(c3ccccc3)C2=O)c(C)n1-c1ccc(O)cc1	1	4	12	-1	0	x
CO[C@H]1CN(C)C(=O)c2ccc(NC(=O)Nc3ccccc3F)cc2OC[C@H](C)N(C(C)=O)C[C@@H]1C	x	1	x	x	0	7
Cc1ccc(NC(=O)C2CC(=O)N(Cc3ccccc3)C2)nc1 (stereo not drawn)	-2	-147	-1	-7	0	3
O=C(Nc1ccc2c(c1)Cc1ccccc1-2)c1ccccc1F	49*	-3	-4	x	0	x
C1=C(c2cc3ccccc3cn2)CCCC1	50*	0	x	97*	0	79*
CN(C)C(=O)c1ccc(-c2ccc([C@H]3[C@@H](CO)N4CCCCN(C(=O)C5CCC5)C[C@@H]34)cc2)cc1	x	2	x	x	x	x
Clc1ccc2[nH]c(-c3ccccc3)cc2c1	x	x	0	46	x	60*
CC(=O)c1cccc(NC(=O)Nc2ccc3c(c2)CCC3)c1	19	-1	0	97*	0	66*
O=C(N=Nc1c(O)[nH]c2ccccc12)c1cccs1	35*	x	x	16	0	x
C[C@H](CO)N1C[C@H](C)[C@@H](CN(C)C(=O)Cc2ccccn2)Oc2ncc(C#CC3CCCC3)cc2C1=O	x	-3	x	x	0	-2
CCN1CCc2c(sc(NC(=O)C3COc4ccccc4O3)c2C(N)=O)C1 (stereo not drawn)	12	-1	0	86*	0	26
Cc1cc(-n2nnc3ccccc32)nc2ccccc12	-1	55*	36	5	x	24
O=C(COC(=O)c1ccc(N2CCCC2=O)cc1)c1ccccc1	16	1	49	x	0	45*
Cc1cccc(N/N=C2/COC(C)(C)CC2=O)c1	x	-2	0	76	0	20
O=C(Nc1cc2c(cc1Br)OCCCO2)c1ccccc1	52*	x	-3	46	0	x
CN(C)CC#Cc1cccc(-c2nc(C(=O)N3CCN(C)CC3)cc3c2[C@@H](CCO)N(S(=O)C(C)(C)C)C3)c1 (stereo partly drawn)	x	6	x	x	x	-4
O=C(CCC1CCCCC1)Nc1ccccc1O	25	x	-1	95*	x	42*
CN(C)/C=N/c1sc2c(c1C#N)CCCC2	3	-1	7	25	0	19
CCOC(=O)C1=C(O)/C(=C/c2cc(OC)c(O)c(OC)c2)SC1=Nc1ccc(OC)cc1	-14	x	-4	11	15*	x
CCc1ccc(NC(=O)Nc2ccon2)cc1	17	3	26	59	0	44*
Cc1nn(-c2ccccc2)c(N)c1N=Nc1ccccc1	0	1	11	43	0	x

From PubChem BioAssay
